PP5 inh: PP5 (human) phosphatase inhibition. P53041. purified PP5c, OMFP substrate fluorescence. inhibition, % at 6.7 µM. hit rate 0.18% among 320,000;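 active means inhibition above the campaign's mean inhibition across all tested compounds plus 3 SD, cut at about 9.5% in these data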;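 further: 0% = DMSO only and 100% = 100 µM cantharidin control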
T cell modulator: T cell immune modulators affecting CD8 T cell-vesicle binding; hit rate 0.068% among 330,000; AID 2052; 2C CD8+ T cell-vesicle binding, flow cytometry; active compounds read low; response (vesicle binding), % at 7 µM;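 active means response, share of CD8 T cells binding vesicles, and their 90th percentile fluorescence all below set limits, cut at about 80% in these data, passing the limit was not always enough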;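 further: values below 100% mean blocked vesicle binding to the CD8+ T cells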
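Material: murine 2C transgenic CD8+ T lymphocytes / Also added: QL9-peptide-loaded Drosophila micro-vesicles bearing Ld, ICAM-1 and B7-1 / Schedule: binding step 1.5 h, 37 °C, antibody labelling 20 min, ice / Signal: flow cytometry, PE anti-B7-1 (FL2) versus Alexa647 anti-CD8 (FL8), PFA-fixed / Evaluation: percent CD8+ FL2 mean versus row control / Benchmarks: naked versus QL9-loaded vesicles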
HTR2A ag: mouse HTR2A agonism via beta-arrestin recruitment | activation, % at 7.6 µM | CHO-K1 mHTR2A beta-arrestin complementation, luminescence; percent of 30 µM serotonin response | AID 624169 | hit rate 0.66% among 360,000;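 active means activation above a run cutoff, the mean activation of all tested compounds plus 3 SD, cut at about 14% in these data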;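 further: 0% = plate median of compound wells and 100% = 30 µM serotonin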
Target sequence (P35363 whole entry, looked up): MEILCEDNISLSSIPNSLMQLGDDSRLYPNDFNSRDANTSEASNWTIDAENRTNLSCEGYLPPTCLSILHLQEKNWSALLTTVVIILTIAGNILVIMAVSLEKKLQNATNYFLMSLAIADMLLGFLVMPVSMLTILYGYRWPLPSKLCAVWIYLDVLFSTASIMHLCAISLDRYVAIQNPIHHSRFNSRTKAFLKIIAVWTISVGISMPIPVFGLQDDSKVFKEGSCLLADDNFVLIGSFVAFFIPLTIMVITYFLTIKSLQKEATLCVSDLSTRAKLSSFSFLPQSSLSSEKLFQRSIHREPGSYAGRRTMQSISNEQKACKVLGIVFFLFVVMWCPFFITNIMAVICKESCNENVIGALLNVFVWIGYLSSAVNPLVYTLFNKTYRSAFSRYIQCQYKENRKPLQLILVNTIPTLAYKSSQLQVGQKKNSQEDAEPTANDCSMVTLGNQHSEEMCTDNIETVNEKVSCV
PP1 counter: counter-screen for PP5 inhibitors: inhibitors of human PP1-alpha; purified PP1alpha, OMFP fluorescence; inhibition, % at 6.7 µM; P62136; hit rate 0.9% among 320,000;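 active means inhibition above the mean inhibition of all tested compounds plus 3 SD, computed separately for each screening campaign, cut at about 15% in these data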
GASC-1 inh: blocks human GASC-1 demethylase activity; GST-JMJD2C(1-420) H3K9me3 demethylation, DELFIA europium; inhibition, % at 2.35 µM; hit rate 0.069% among 330,000;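 active means more than half of a compound's replicate wells show inhibition beyond 50%, single wells judged on their own value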;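 further: signal counts dimethyl H3K9 product captured on neutravidin plate; 0% = median of DMSO wells and 100% = 0.3 times that DMSO median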
PP1 inh confirm: confirmation of human PP1 phosphatase inhibitors; shares compounds with PP1 counter; purified PP1alpha, OMFP substrate fluorescence; inhibition, % at 6.7 µM; hit rate 52% among 1,900;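 active means mean PP1 inhibition above a set limit taken from the earlier primary screen, cut at about 15% in these data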
PP5 inh counter: inhibits human PP5 phosphatase in PP1 counter-screen; inhibition, % at 6.7 µM; purified PP5c, OMFP fluorescence; hit rate 4% among 1,900; shares compounds with PP1 counter; AID 2360;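 active means mean PP5 inhibition over triplicate wells above about 9.5% taken from the earlier PP1 screen, limit read from the data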
An asterisk follows results filed as active; i = inactive; ? = inconclusive; · = not tested or not shown. In the library only some 1.7% were active in any assay of this set; here they are far more common.

SMILES	PP5 inh	T cell modulator	HTR2A ag	PP1 counter	GASC-1 inh	PP1 inh confirm	PP5 inh counter
Cc1cccc(NC(=O)c2nc[nH]c2C(=O)NCCCCCNC(=O)OC(C)(C)C)c1	5	393	4	4	0	·	·
O=C(COc1ccccc1)Nc1nnc(-c2ccco2)o1	-1	402	0	-1	5	·	·
COC(=O)c1ccc2c(c1)C(C)(C)C(/C=C/c1ccc(OC)c(OC)c1OC)=[N+]2C	1	140	-1	8	6	·	·
Cc1ccc(C(=O)Nc2nnc(NC(=S)Nc3ccccc3)s2)cc1	3	197	7	21*	3	24*	0
O=S(=O)(c1ccc(F)cc1)N1CCN(S(=O)(=O)c2ccc3c(c2)OCCO3)CC1	·	338	-1	·	2	·	·
Cc1ccc(C)c(NC(=O)CSc2nc3nc(-c4cccs4)cc(C(F)(F)F)c3c(=O)[nH]2)c1	3	262	-2	23*	0	14	-1
CCN(CC)CCNC(=O)c1cc2c(-c3ccc(Cl)cc3)nn(C)c2s1	2	399	-12	-8	17	·	·
NC(=O)C1CCN(C(=O)CCC(=O)c2cccs2)CC1	·	724	4	·	5	·	·
CCCCCCCCCCCCCCCC[n+]1cccc2ccccc21	7	460	4	52*	0	37*	8
O=C(N/N=C/c1cccc(F)c1)c1cc(-c2ccco2)nc2ccccc12	-4	394	-7	31*	4	11	-2
O=C(O)c1cc(-c2ccc(N3CCOCC3)cc2)nn1-c1ccc(F)cc1F	2	295	1	24*	1	27*	-3
O=C(NC(C(=O)N/N=C/c1c2ccccc2cc2ccccc12)c1n[nH]c(=O)c2ccccc12)c1ccccc1 (configuration not stated)	4	386	-4	18*	-6	17*	-2
CCC1=NN=C(c2ccc(F)cc2)C(c2c[nH]c3ccccc23)N1O (configuration not stated)	3	377	2	22*	4	-4	-2
CCC1CCC(C(=O)NNC(=O)c2cc(-c3ccco3)[nH]n2)CC1 (configuration not stated)	-2	268	3	3	-19	·	·
O=C(Nc1ccc(F)c(Cl)c1)Nc1nnc([C@@H]2O[C@H](CO)[C@@H](O)[C@H]2O)s1	·	·	-1	·	·	·	·
COc1ccc(Cl)cc1S(=O)(=O)N1CCCc2ccccc21	3	396	0	2	5	·	·
CC(=O)c1cccc(S(=O)(=O)N2CCCC(c3nc4c(nnn4Cc4cccc(Cl)c4)c(=O)[nH]3)C2)c1 (configuration not stated)	3	268	1	20*	-12	15*	2
COc1ccc(OC)c(NC(=O)Nc2cccnc2)c1	·	315	-8	·	3	·	·
NC(=O)CC(NC(=O)c1ccc(Br)cc1)c1ccc(N2CCC(Cc3ccccc3)CC2)c([N+](=O)[O-])c1 (configuration not stated)	-1	238	1	20*	-8	11	-2
CCc1nc2ccc(C(=O)N3CCN(S(=O)(=O)CC)CC3)cn2c1N(C)CCC(C)C	·	·	-4	·	·	·	·
CCOc1ccccc1NC(=O)COC(=O)Cc1ccc(-c2ccccc2)cc1	3	205	1	21*	-16	16*	-3
CNC[C@H](Cc1ccccc1)NC[C@@H](Cc1cccc2ccccc12)NCCc1ccc(C)cc1	6	266	6	20*	-2	-6	1
Cc1sc(NC(=O)Cn2[nH]c(=O)c3ccccc3c2=O)nc1-c1ccccc1	0	202	1	29*	4	27*	-2
CCn1c(SCC(=O)Nc2cc(C)on2)nc2sc3c(c2c1=O)CCCC3	5	256	4	23*	2	28*	-2
C/C(=N\NC(=O)c1nnn(-c2nonc2N)c1CN(C)c1ccccc1)c1ccccn1	3	455	-6	19*	-9	30*	2
SMILES	PP5 inh	T cell modulator	HTR2A ag	PP1 counter	GASC-1 inh	PP1 inh confirm	PP5 inh counter
Cc1ccc(C(=O)N/C(=C\c2ccc(-c3cc(Cl)ccc3Cl)o2)C(=O)NCc2cccnc2)cc1	2	430	-4	18*	-7	16*	3
CCOc1ncccc1C(=O)OCC(=O)NC(=O)c1ccccc1	2	240	2	4	3	·	·
CC(=O)N1N=C(c2ccccc2OC(=O)/C=C/c2ccccc2)CC1c1ccccc1 (configuration not stated)	2	434	·	21*	7	0	0
CCOC(=O)c1cnc(-n2nc(C)cc2C)nc1NCc1ccccc1	7	101	-3	54*	?	58*	1
Cc1c(C(=O)OCC(=O)Nc2ccccc2OC(F)F)cccc1[N+](=O)[O-]	2	79	-1	23*	18	0	-2
FC(F)(F)c1ccc(-n2cnc3ccccc32)nc1	6	158	8	1	-3	·	·
Cc1ccnc2nc(C(=O)OCC(=O)N3CC(C)CC(C)C3)nn12 (configuration not stated)	·	·	1	·	·	·	·
CCOc1cc(C2Nc3cccc4cccc(c34)N2)ccc1O	4	416	-3	24*	6	2	8
O=C(Nc1nn[nH]n1)c1cccc(Oc2ccccc2)c1	1	237	5	26*	-3	8	-3
O=C1CCc2cc(S(=O)(=O)N3CCN(C(=O)c4ccco4)CC3)ccc2N1	5	67	6	71*	3	-2	-4
O=C(O)c1cc(-c2ccc(Cl)cc2)n(-c2ccc(F)cc2)n1	0	274	8	47*	-10	37*	-2
CN(C)c1ccc(C2CNC(c3ccc(Cl)c([N+](=O)[O-])c3)c3[nH]c4ccccc4c32)cc1 (configuration not stated)	4	211	-6	21*	30	17*	0
Cc1cc(=O)[nH]c(SCCCOc2ccc(F)cc2)n1	2	396	-5	-4	-7	·	·
COc1cccc(OC)c1C(=O)Nc1nc2ccc(S(C)(=O)=O)cc2s1	0	195	0	-1	2	·	·
COc1ccc(-c2ccc(SCC(=O)N3CC(=O)Nc4ccccc43)nn2)cc1	0	293	2	0	4	·	·
NS(=O)(=O)c1ccc(CCNC(=O)COC(=O)Cc2ccc(Cl)cc2)cc1	·	·	-2	·	·	·	·

Source: PubChem BioAssay (several laboratories)
